Data on twelve compounds can be found in ChEMBL document CHEMBL1155808, “Antitumor activity of bis-indole derivatives” (J Med Chem, 2008).

SMILES strings stand for the structures. Where a name gives a salt, the structure may show the parent alone. Active and inactive are the calls of the source. The rule behind the calls is not given here. Bounds are passed on as bounds.

Assay [1] is described as follows: Cytotoxicity against human Non-small cell lung carcinoma cells. Type of assay: functional. Conditions: for CC50: read-out: pLC50 (the source's name) (converted); for TGI: read-out: pTGI (converted). Put shortly: (§1)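 NCI 60-cell-line human tumour screen, with subpanels for leukemia, melanoma, lung, colon, kidney, ovary, breast, prostate and CNS. Compounds were dissolved in DMSO and tested at five ten-fold dilutions, highest 10^-4 M (10^-3 M for some). Endpoints were GI50, TGI and LC50, reported as negative log molar. Some compounds were assayed once, others two or three times.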

The nature of assay [2]: Cytotoxicity against human central nervous system cancer cells. The class given is functional. Conditions: Cancer cell lines; for TGI: read-out: pTGI (converted); for CC50: read-out: pLC50 (the source's name) (converted). The gist of the method: as §1
A short description of assay [3]: Cytotoxicity against human ovarian cancer cells. Conditions: Cancer cell lines; for CC50: read-out: pLC50 (the source's name) (converted); for TGI: read-out: pTGI (converted). The class given is functional.
Assay [4] can be described thus: Cytotoxicity against human renal cancer cells. The class given is functional. As to conditions: Cancer cell lines; for CC50: read-out: pLC50 (the source's name) (converted); for TGI: read-out: pTGI (converted). Put shortly:
as §1

Assay [5] is described as follows: Cytotoxicity against human breast cancer cells. The class given is functional. As to conditions: Cancer cell lines; for CC50: read-out: pLC50 (the source's name) (converted); for TGI: read-out: pTGI (converted). The gist of the method: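 MTT cytotoxicity assay in breast cancer cell lines; proliferation expressed as percent growth inhibition relative to vehicle-treated control cells; IC50 reported.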

Assay [6] can be described thus: Cytotoxicity against human leukemia cells. The class given is functional. As to conditions: Leukemia cell; for CC50: read-out: pLC50 (the source's name) (converted); for TGI: read-out: pTGI (converted). The gist of the method: as §1
A short description of assay [7]: Cytotoxicity against human colon cancer cells. Type of assay: functional. As to conditions: Cancer cell lines; for CC50: read-out: pLC50 (the source's name) (converted); for TGI: read-out: pTGI (converted). Put shortly: as §1
Assay [8] in a line: Cytotoxicity against human melanoma cells. The class given is functional. Conditions: Melanoma cell; for CC50: read-out: pLC50 (the source's name) (converted); for TGI: read-out: pTGI (converted).
A short description of assay [9]: Cytotoxicity against human prostate cancer cells. Type of assay: functional. As to conditions: Cancer cell lines; for CC50: read-out: pLC50 (the source's name) (converted); for TGI: read-out: pTGI (converted). Put shortly:
as §1

Assay [10] can be described thus: Inhibition of plasma membrane electron transport pathway in mitochondrial gene-knockout human HL60p'0 cells by WST1 reduction assay. The gist of the method:
(§2)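 Cells at 10^5 per well in 0.1 ml pretreated 30 min with compound in DMSO (<0.1% final), then WST-1/mPMS added (final 500 µM and 20 µM); WST-1 reduction followed in real time at 450 nm; averages ± S.E.M. of four independent experiments.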

A short description of assay [11]: Inhibition of plasma membrane electron transport pathway in human HL60 cells by WST1 reduction assay. The class given is cell-based. As to conditions: HL-60. The gist of the method: as §2
In general terms: Tetrazolium assays rely on reduction of a dye to a coloured formazan, in cell work by metabolically active cells.

A further assay relates to B1647. The experiment in a line: Antiproliferative activity against human B1647 cells after 48 hrs by MTT assay. Type of assay: functional, cell-based.
A further assay has as its system HEL. The assay is described as follows: Antiproliferative activity against human HEL cells after 48 hrs by MTT assay. The class given is functional, cell-based.
A further assay relates to Mo7e. The assay is described as follows: Antiproliferative activity against human Mo7e cells after 48 hrs by MTT assay. The class given is functional, cell-based.

As a reminder, the GI50 is the concentration at which growth is held to half of that of the control. Lower therefore signals greater sensitivity of the cells. With `O=C1Nc2ccccc2/C1=c1/[nH]c(=O)/c(=C2/C(=O)Nc3ccccc32)[nH]c1=O`, the GI50 was 85.1 µM in assay [1]; 74.1 µM in assay [2]; 97.7 µM in assay [3]; 83.2 µM in assay [4]; 85.1 µM in assay [5].

Consider `O=C(O)CCC(=O)c1ccc2c(c1)/C(=C\c1cccc(/C=C3/C(=O)Nc4ccc(C(=O)CCC(=O)O)cc43)n1)C(=O)N2`, for which, in assay [2], the GI50 was 30.2 µM and the TGI was 61.7 µM. Moreover, the GI50 in assay [6] is 15.5 µM.

Usually IC50 stands for the concentration at which inhibition is half-maximal. Consider `O=C1Nc2cc(Cl)ccc2/C1=C\c1cccc(/C=C2/C(=O)Nc3cc(Cl)ccc32)n1`, for which the GI50 was 3.72 µM in assay [1]; 1740 nM in [7]; 2.24 µM in [2]; 1.78 µM in assay [8]; 3.02 µM in [3]; 1.07 µM in [4]. Besides, the GI50 in assay [9] was 3.39 µM; in assay [5], 2.29 µM; in [6] it was 1.45 µM. Further, the CC50 was 57.5 µM in [1]; 25.1 µM in [7]; 36.3 µM in assay [2]; 21.4 µM in [8]; 63.1 µM in [3]; 20 µM in [4]. The CC50 in assay [9] is 70.8 µM; in assay [5] it was 52.5 µM; in [6], 95.5 µM. Besides, the TGI in assay [1] was 14.8 µM; in [7] it was 4.9 µM; in [2], 7.76 µM; in assay [8] it was 6.17 µM; in assay [3] it was 19.5 µM; in [4], 3.31 µM. For the same compound, the TGI was 40.7 µM in assay [9], 13.5 µM in assay [5] and 8.13 µM in assay [6]. The IC50 in assay [10] and in assay [11] was above 117 µM in each case. In addition, the outcome in the assay with B1647, in the assay on HEL and in the assay on Mo7e was Active.

For `O=C1Nc2ccc(S(=O)(=O)O)cc2/C1=C\c1cccc(/C=C2/C(=O)Nc3ccc(S(=O)(=O)O)cc32)n1`, the GI50 is 95.5 µM in [8], 85.1 µM in assay [4] and 93.3 µM in assay [6].

Turning to `O=C1Nc2ccc(F)cc2/C1=C\c1cccc(/C=C2/C(=O)Nc3ccc(F)cc32)n1`, the GI50 is 7.24 µM in [1]; 2140 nM in assay [7]; 3.8 µM in [2]; 2.04 µM in assay [8]; 4.17 µM in assay [3]; 4.17 µM in assay [4]. The GI50 in [9] is 3.47 µM; in assay [5], 2.95 µM; in [6], 1.17 µM. Also, the CC50 is 79.4 µM in assay [1]; 39.8 µM in assay [7]; 53.7 µM in assay [2]; 36.3 µM in assay [8]; 81.3 µM in assay [3]; 51.3 µM in assay [4]. Besides, the CC50 was 74.1 µM in assay [9] and 50.1 µM in [5]. Further, the TGI in [1] was 26.3 µM; in [7] it was 5.37 µM; in assay [2], 11.5 µM; in assay [8] it was 4.9 µM; in [4] it was 12.9 µM; in [9], 12.3 µM. For the same compound, the TGI was 14.5 µM in [5] and 7.76 µM in assay [6]. In addition, the IC50 in [10] and in assay [11] was above 117 µM each time. Also, the outcome with B1647, in the assay with HEL and in the assay with Mo7e was Active.

Turning to `O=C1Nc2ccccc2/C1=C\c1cccc(/C=C2/C(=O)Nc3ccccc32)n1`, the GI50 is 0.813 µM in [1]; 282 nM in [7]; 0.575 µM in assay [2]; 0.302 µM in assay [8]; 0.589 µM in assay [3]; 0.631 µM in assay [9]. Moreover, the GI50 in assay [5] was 0.49 µM; in [6], 0.234 µM. Also, the CC50 is 22.4 µM in assay [1]; 6.46 µM in assay [7]; 7.08 µM in assay [2]; 4.68 µM in [8]; 6.61 µM in [3]; 5.37 µM in assay [4]. Further, the figures for the CC50 in assay [9] and in assay [5] were 24.5 µM and 57.5 µM, respectively. In addition, the TGI in assay [1] was 3.16 µM; in assay [7] it was 0.776 µM; in assay [2], 1.82 µM; in assay [8], 0.933 µM; in [3], 1.78 µM; in assay [4], 1.62 µM. Moreover, the TGI is 2.69 µM in [9] and 1.95 µM in assay [6].

Turning to `COc1ccc2c(c1)/C(=C\c1cccc(/C=C3/C(=O)N(C)c4ccc(OC)cc43)n1)C(=O)N2C`, the GI50 is 2.45 µM in [1]; 1450 nM in [7]; 3.24 µM in [2]; 1.05 µM in assay [8]; 2.57 µM in assay [3]; 1.51 µM in [4]. For the same compound, the GI50 in assay [9] was 2.09 µM; in assay [5] it was 1.62 µM; in [6], 38 µM. The CC50 in assay [1] is 74.1 µM; in assay [7], 11.7 µM; in assay [8] it was 8.91 µM; in assay [4], 20.9 µM; in [5], 63.1 µM. The TGI was 19.1 µM in assay [1]; 3.39 µM in [7]; 14.8 µM in assay [2]; 3.8 µM in [8]; 5.25 µM in [4].

In the case of `CC[C@]1(O)C[C@H]2CN(CCc3c([nH]c4ccccc34)[C@@](C(=O)OC)(c3cc4c(cc3OC)N(C=O)[C@H]3[C@@](O)(C(=O)OC)[C@H](OC(C)=O)[C@]5(CC)C=CCN6CC[C@]43[C@@H]65)C2)C1` [VINCRISTINE SULFATE], the GI50 in assay [1] is 0.251 µM; in assay [7] it was 100 nM; in assay [2], 0.126 µM; in assay [8], 0.158 µM; in [3] it was 0.316 µM; in [4], 0.316 µM. Also, the figures for the GI50 in assay [9], in assay [5] and in [6] were 0.126 µM, 0.316 µM and 0.1 µM, respectively. Moreover, the CC50 was 79.4 µM in assay [7]; 200 µM in [2]; 316 µM in assay [3]; 251 µM in assay [4]; 316 µM in assay [9]; 316 µM in [5]. Also, the CC50 in [6] was 631 µM.

In the case of `COc1ccc2[nH]cc(/C=c3\[nH]c(=O)/c(=C/c4c[nH]c5ccc(OC)cc45)[nH]c3=O)c2c1`, the GI50 is 72.4 µM in assay [8], 89.1 µM in assay [3] and 79.4 µM in assay [5].

Take `O=C1Nc2ccc(Br)cc2/C1=C\c1cccc(/C=C2/C(=O)Nc3ccc(Br)cc32)n1`: the GI50 in assay [1] was 11 µM; in assay [7], 10500 nM; in assay [2], 3.72 µM; in assay [8] it was 10 µM; in assay [3] it was 9.77 µM; in [4], 7.94 µM. Moreover, the GI50 in assay [9] is 6.46 µM; in assay [5], 6.17 µM. The CC50 was 63.1 µM in [1]; 52.5 µM in assay [7]; 40.7 µM in [2]; 52.5 µM in assay [8]; 58.9 µM in assay [3]; 51.3 µM in assay [4]. Also, the results for the CC50 in assay [9] and in assay [5] were 55 µM and 53.7 µM, respectively. The TGI was 28.2 µM in [1]; 24.5 µM in assay [7]; 14.1 µM in [2]; 23.4 µM in assay [8]; 25.7 µM in assay [3]; 21.9 µM in assay [4]. The TGI in assay [9] is 20.9 µM; in assay [5], 18.2 µM.

Take `Cc1cc2c(cc1O)/C(=C\c1cccc(/C=C3/C(=O)Nc4cc(C)c(O)cc43)n1)C(=O)N2`: the GI50 is 85.1 µM in [1]; 72400 nM in assay [7]; 87.1 µM in assay [8]; 75.9 µM in assay [3]; 67.6 µM in assay [4]; 66.1 µM in assay [9]. Besides, the GI50 in assay [5] was 70.8 µM; in [6], 27.5 µM. The TGI in [5] was 87.1 µM. For the same compound, the IC50 in assay [10] and in assay [11] was above 117 µM in each case. The result in the assay with B1647, with HEL and in the assay on Mo7e was Active.

Take `COc1cc2c(cc1C)NC(=O)/C2=C/c1cccc(/C=C2/C(=O)Nc3cc(C)c(OC)cc32)n1`: the GI50 is 83.2 µM in [1]; 49000 nM in assay [7]; 89.1 µM in [2]; 79.4 µM in assay [8]; 89.1 µM in assay [3]; 52.5 µM in assay [4]. For the same compound, the GI50 in assay [9] is 33.9 µM; in [5], 74.1 µM; in assay [6] it was 4.37 µM. The figures for the TGI in assay [5] and in [6] were 93.3 µM and 60.3 µM, respectively. For the same compound, in assay [6], the CC50 was 91.2 µM. Besides, the IC50 in assay [10] and in [11] was above 117 µM each time. Also, the outcome with B1647, in the assay with HEL and in the assay with Mo7e was Active.
